Test results as given in ChEMBL document CHEMBL2034860, “Cytotoxic heterocyclic triterpenoids derived from betulin and betulinic acid” (Bioorg Med Chem, 2012).

What was measured:
[1] = tested on: CCRF-CEM; experiment: Cytotoxicity against human CCRF-CEM cells after 72 hrs by MTT assay; assay type: functional, cell-based
[2] = Solubility of the compound in water based media; assay type: physicochemical; settings: buffer
[3] = tested on: HCT-116; experiment: Cytotoxicity against human HCT116 cells after 72 hrs by MTT assay; assay type: functional, cell-based; settings: HCT-116, 72 h
Summary of the method: (§1)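 Cells seeded at 2500–30,000 per well according to cell type and pre-incubated 24 h at 37 °C, 5% CO2. Four-fold dilutions of compounds dissolved in 10% DMSO were added at time zero, in quadruplicate, then incubated 72 h. MTT was added for a further 1–4 h and formazan dissolved in 10% aq SDS (pH 5.5) overnight at 37 °C. OD was read at 540 nm. Survival was taken as % of mean control OD, and IC50 was read from dose-response curves.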

[4] = tested on: CCRF-CEM; experiment: Cytotoxicity against human daunorubicine resistant CEM cells after 72 hrs by MTT assay; assay type: functional, cell-based; summary of the method: as §1
[5] = tested on: A549; experiment: Cytotoxicity against human A549 cells after 72 hrs by MTT assay; assay type: functional, cell-based; settings: A549, 72 h; summary of the method: as §1
[6] = tested on: MRC5; experiment: Cytotoxicity against human MRC5 cells after 72 hrs by MTT assay; assay type: cell-based; settings: MRC5, 72 h; summary of the method: as §1
[7] = Therapeutic index, ratio of IC50 for human BJ cells to IC50 for human CCRF-CEM cells; assay type: cell-based; settings: BJ cells versus CCRF-CEM cells, read-out: Ratio IC50
[8] = tested on: K562; experiment: Cytotoxicity against human paclitaxel resistant K562 cells after 72 hrs by MTT assay; assay type: functional, cell-based; settings: K562, 72 h; summary of the method: as §1
[9] = Therapeutic index, ratio of IC50 for human BJ cells to IC50 for human K562 cells; assay type: cell-based; settings: BJ cells versus K562 cells, read-out: Ratio IC50
[10] = tested on: K562; experiment: Cytotoxicity against human K562 cells after 72 hrs by MTT assay; assay type: functional, cell-based; settings: K562, 72 h; summary of the method: as §1
[11] = Therapeutic index, ratio of IC50 for human MRC5 cells to IC50 for human CCRF-CEM cells; assay type: cell-based; settings: MRC5 cells versus CCRF-CEM cells, read-out: Ratio IC50
[12] = Therapeutic index, ratio of IC50 for human BJ cells to IC50 for paclitaxel-resistant human K562 cells; assay type: cell-based; settings: BJ cells versus paclitaxel-resistant K562 cells, read-out: Ratio IC50
[13] = tested on: BJ; experiment: Cytotoxicity against human BJ cells after 72 hrs by MTT assay; assay type: cell-based; summary of the method: as §1
[14] = tested on: HCT-116; experiment: Cytotoxicity against human p53-deficient HCT116 cells after 72 hrs by MTT assay; assay type: functional, cell-based; settings: HCT-116, 72 h; summary of the method: as §1

SMILES: CCOC(=O)C1=C(O)C(C)(C)[C@@H]2CC[C@]3(C)[C@H](CC[C@@H]4[C@H]5[C@H](C(C)C)CC[C@]5(C(=O)O)CC[C@]43C)[C@@]2(C)C1
- IC50 [1]: 142 µM

SMILES: CC1(C)CC[C@]23CC[C@]4(C)[C@H](CC[C@@H]5[C@@]6(C)Cc7c[nH]nc7C(C)(C)[C@@H]6CC[C@]54C)[C@H]2[C@H]1OC3
- IC50 [1]: 210 µM
- solubility [2]: Insoluble

SMILES: CC(C)[C@@H]1CC[C@]2(C(=O)O)CC[C@]3(C)[C@H](CC[C@@H]4[C@@]5(C)CC(Br)(Br)C(=O)C(C)(C)[C@@H]5CC[C@]43C)[C@@H]12
- IC50 [3]: 2.4 µM
- IC50 [1]: 1 µM
- IC50 [4]: 7 µM
- IC50 [5]: 8.4 µM
- IC50 [6]: 8 µM
- selectivity ratio [7]: > 10
- IC50 [8]: 1.1 µM
- selectivity ratio [9]: > 10
- IC50 [10]: 0.9 µM
- selectivity ratio [11]: 8
- selectivity ratio [12]: > 10
- IC50 [13]: 13.3 µM
- IC50 [14]: 2.6 µM

SMILES: CC1(C)CC[C@]23CC[C@]4(C)[C@H](CC[C@@H]5[C@@]6(C)CC(Br)(Br)C(=O)C(C)(C)[C@@H]6CC[C@]54C)[C@H]2[C@H]1OC3
- IC50 [1]: > 250 µM

SMILES: CC1(C)CC[C@]23CC[C@]4(C)[C@H](CC[C@@H]5[C@@]6(C)C/C(=C/O)C(=O)C(C)(C)[C@@H]6CC[C@]54C)[C@H]2[C@H]1OC3
- IC50 [1]: > 250 µM

SMILES: C=C(C)[C@@H]1CC[C@]2(C(=O)O)CC[C@]3(C)[C@H](CC[C@@H]4[C@@]5(C)C/C(=C/O)C(=O)C(C)(C)[C@@H]5CC[C@]43C)[C@@H]12
- IC50 [3]: 12.1 µM
- IC50 [1]: 4 µM
- IC50 [4]: 29.6 µM
- IC50 [5]: 17.6 µM
- IC50 [6]: 29.9 µM
- selectivity ratio [7]: > 10
- IC50 [8]: 12.7 µM
- selectivity ratio [9]: 6.6
- IC50 [10]: 8.4 µM
- selectivity ratio [11]: 8.5
- selectivity ratio [12]: 4.4
- IC50 [13]: 55.5 µM
- IC50 [14]: 13.7 µM

SMILES: CC(C)[C@@H]1CC[C@]2(C(=O)O)CC[C@]3(C)[C@H](CC[C@@H]4[C@@]5(C)C/C(=C/O)C(=O)C(C)(C)[C@@H]5CC[C@]43C)[C@@H]12
- IC50 [1]: 61 µM

SMILES: CCOC(=O)C1=C(O)C(C)(C)[C@@H]2CC[C@]3(C)[C@H](CC[C@@H]4[C@H]5[C@H]6OC[C@@]5(CCC6(C)C)CC[C@]43C)[C@@]2(C)C1
- IC50 [1]: > 250 µM

SMILES: C=C(C)[C@@H]1CC[C@]2(C(=O)O)CC[C@]3(C)[C@H](CC[C@@H]4[C@@]5(C)CC(C(=O)OCC)=C(O)C(C)(C)[C@@H]5CC[C@]43C)[C@@H]12
- IC50 [1]: 161 µM

SMILES: C=C(C)[C@@H]1CC[C@]2(C(=O)O)CC[C@]3(C)[C@H](CC[C@@H]4[C@@]5(C)Cc6c[nH]nc6C(C)(C)[C@@H]5CC[C@]43C)[C@@H]12
- IC50 [3]: 4.5 µM
- IC50 [1]: 3 µM
- IC50 [4]: 10.4 µM
- IC50 [5]: 5.2 µM
- IC50 [6]: 14.1 µM
- IC50 [8]: 3 µM
- IC50 [10]: 2.6 µM
- IC50 [13]: 35.8 µM
- IC50 [14]: 3.3 µM
- solubility [2]: Insoluble

SMILES: CC(C)[C@@H]1CC[C@]2(C(=O)O)CC[C@]3(C)[C@H](CC[C@@H]4[C@@]5(C)Cc6c[nH]nc6C(C)(C)[C@@H]5CC[C@]43C)[C@@H]12
- IC50 [3]: 3.9 µM
- IC50 [1]: 3 µM
- IC50 [4]: 8.2 µM
- IC50 [5]: 3.6 µM
- IC50 [6]: 13.4 µM
- IC50 [8]: 2.7 µM
- IC50 [10]: 3.5 µM
- IC50 [13]: 22.4 µM
- IC50 [14]: 2.8 µM
- solubility [2]: Insoluble

SMILES: CC1(C)CC[C@]23CC[C@]4(C)[C@H](CC[C@@H]5[C@@]6(C)Cc7cnn(-c8ccccc8)c7C(C)(C)[C@@H]6CC[C@]54C)[C@H]2[C@H]1OC3
- IC50 [1]: 250 µM
- solubility [2]: Insoluble

SMILES: C=C(C)[C@@H]1CC[C@]2(C(=O)O)CC[C@]3(C)[C@H](CC[C@@H]4[C@@]5(C)Cc6cnn(-c7ccccc7)c6C(C)(C)[C@@H]5CC[C@]43C)[C@@H]12
- IC50 [1]: 31 µM
- solubility [2]: Insoluble

SMILES: CC(C)[C@@H]1CC[C@]2(C(=O)O)CC[C@]3(C)[C@H](CC[C@@H]4[C@@]5(C)Cc6cnn(-c7ccccc7)c6C(C)(C)[C@@H]5CC[C@]43C)[C@@H]12
- IC50 [1]: 45 µM
- solubility [2]: Insoluble

SMILES: CC1(C)CC[C@]23CC[C@]4(C)[C@H](CC[C@@H]5[C@@]6(C)Cc7c(n[nH]c7O)C(C)(C)[C@@H]6CC[C@]54C)[C@H]2[C@H]1OC3
- IC50 [1]: 33 µM
- solubility [2]: Insoluble

SMILES: CC(C)[C@@H]1CC[C@]2(C(=O)O)CC[C@]3(C)[C@H](CC[C@@H]4[C@@]5(C)Cc6c(n[nH]c6O)C(C)(C)[C@@H]5CC[C@]43C)[C@@H]12
- IC50 [1]: 123 µM
- solubility [2]: Insoluble

SMILES: CC1(C)CC[C@]23CC[C@]4(C)[C@H](CC[C@@H]5[C@@]6(C)Cc7conc7C(C)(C)[C@@H]6CC[C@]54C)[C@H]2[C@H]1OC3
- IC50 [1]: > 250 µM
- solubility [2]: Insoluble

SMILES: CC1(C)CC[C@]23CC[C@]4(C)[C@H](CC[C@@H]5[C@@]6(C)Cc7cnoc7C(C)(C)[C@@H]6CC[C@]54C)[C@H]2[C@H]1OC3
- IC50 [1]: > 250 µM
- solubility [2]: Insoluble

SMILES: CC1(C)CC[C@]23CC[C@]4(C)[C@H](CC[C@@H]5[C@@]6(C)Cc7sc(N)nc7C(C)(C)[C@@H]6CC[C@]54C)[C@H]2[C@H]1OC3
- IC50 [1]: 85 µM
- solubility [2]: Insoluble

SMILES: CC(C)[C@@H]1CC[C@]2(C(=O)O)CC[C@]3(C)[C@H](CC[C@@H]4[C@@]5(C)Cc6sc(N)nc6C(C)(C)[C@@H]5CC[C@]43C)[C@@H]12
- IC50 [3]: 5.1 µM
- IC50 [1]: 3 µM
- IC50 [4]: 11.2 µM
- IC50 [5]: 7 µM
- IC50 [6]: 15.7 µM
- IC50 [8]: 6.9 µM
- IC50 [10]: 4.8 µM
- IC50 [13]: 24.9 µM
- IC50 [14]: 4.3 µM
- solubility [2]: Insoluble

SMILES: CC1(C)CC[C@]23CC[C@]4(C)[C@H](CC[C@@H]5[C@@]6(C)Cc7sc(Br)nc7C(C)(C)[C@@H]6CC[C@]54C)[C@H]2[C@H]1OC3
- IC50 [1]: 150 µM
- solubility [2]: Insoluble

SMILES: CC(C)[C@@H]1CC[C@]2(C(=O)O)CC[C@]3(C)[C@H](CC[C@@H]4[C@@]5(C)Cc6sc(Br)nc6C(C)(C)[C@@H]5CC[C@]43C)[C@@H]12
- IC50 [1]: 11 µM
- solubility [2]: Insoluble

SMILES: CC1(C)CC[C@]23CC[C@]4(C)[C@H](CC[C@@H]5[C@@]6(C)C=C(N7CCOCC7)C(=O)C(C)(C)[C@@H]6CC[C@]54C)[C@H]2[C@H]1OC3
- IC50 [1]: 226 µM

SMILES: CC1(C)CC[C@]23CC[C@]4(C)[C@H](CC[C@@H]5[C@@]6(C)C=C(O)C(=O)C(C)(C)[C@@H]6CC[C@]54C)[C@H]2[C@H]1OC3
- IC50 [1]: 25 µM

SMILES: CC1(C)CC[C@]23CC[C@]4(C)[C@H](CC[C@@H]5[C@@]6(C)CC(Br)C(=O)C(C)(C)[C@@H]6CC[C@]54C)[C@H]2[C@H]1OC3 (mixture of isomers)
- IC50 [1]: > 250 µM

SMILES: C=C(C)[C@@H]1CC[C@]2(C(=O)O)CC[C@]3(C)[C@H](CC[C@@H]4[C@@]5(C)Cc6c(n[nH]c6O)C(C)(C)C5CC[C@]43C)[C@@H]12 (single isomer, unassigned)
- IC50 [1]: 22 µM
- solubility [2]: Insoluble

SMILES: CC(C)[C@@H]1CC[C@]2(C(=O)O)CC[C@]3(C)[C@H](CC[C@@H]4[C@@]5(C)CCC(=O)C(C)(C)[C@@H]5CC[C@]43C)[C@@H]12 [DIHYDROBETULONIC ACID]
- IC50 [3]: 4.1 µM
- IC50 [1]: 4 µM
- IC50 [4]: 9.4 µM
- IC50 [5]: 5.9 µM
- IC50 [6]: 11.7 µM
- IC50 [8]: 4 µM
- IC50 [10]: 2.5 µM
- IC50 [13]: 22.6 µM
- IC50 [14]: 6.1 µM
